Measurements from ChEMBL document CHEMBL4265973, “Broad-spectrum antibacterial amphiphilic aminoglycosides: A new focus on the structure of the lipophilic groups extends the series of active dialkyl neamines” (Eur J Med Chem, 2018).
Converted amounts (≈) assume the structure as drawn.

Assays:
[1] = test system: Escherichia coli; experiment: Antibacterial activity against Escherichia coli PAZ505H8101 harboring AAC6'-1B by microdilution assay; assay type: functional
Outline: (§1)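 Broth microdilution MIC per CLSI recommendations, fresh culture in cation-adjusted Mueller-Hinton broth, starting inoculum 10^6 cells.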

[2] = test system: Acinetobacter lwoffii; experiment: Antibacterial activity against Acinetobacter lwoffii ATCC 17925 by microdilution assay; assay type: functional
Outline: (§2)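 Broth microdilution per CLSI recommendations, using a fresh culture in cation-adjusted Mueller-Hinton broth (CA-MHB) and a starting inoculum of 10^6 cells; the MIC is the value read.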

[3] = Cytotoxicity against mouse J774 cells assessed as cell viability at 30 uM after 24 hrs by MTT assay relative to control; assay type: cell-based; conditions: J774 cells, read-out: Activity
Outline: (§3)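 Murine J774 macrophages are exposed for 24 h to compound at 10 or 30 µM, then given 0.2 mg/mL MTT for 1 h. The reaction is stopped with DMSO and OD read at 570 nm; viability is metabolic activity as % of control. The number of independent experiments is given per value.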

[4] = test system: Klebsiella pneumoniae; experiment: Antibacterial activity against Klebsiella pneumoniae 700603 by microdilution assay; assay type: functional; outline: as §2
[5] = test system: Acinetobacter lwoffii; experiment: Antibacterial activity against Acinetobacter lwoffii AI.88-483 harboring APH3'-6A by microdilution assay; assay type: functional; outline: as §1
[6] = test system: Escherichia coli; experiment: Antibacterial activity against Escherichia coli L8058.1 harboring ANT2'-1A by microdilution assay; assay type: functional; outline: as §1
[7] = test system: Staphylococcus aureus; experiment: Antibacterial activity against methicillin-resistant Staphylococcus aureus ATCC 33592 by microdilution assay; assay type: functional; outline: as §1
[8] = test system: Staphylococcus aureus; experiment: Antibacterial activity against Staphylococcus aureus ATCC 25923 by microdilution assay; assay type: functional; outline: as §1
[9] = test system: Escherichia coli; experiment: microbe, parasite or virus in culture; conditions: ATCC 25922
[10] = test system: Pseudomonas aeruginosa; experiment: Antibacterial activity against Pseudomonas aeruginosa FO3 harboring AAC6'-2A by microdilution assay; assay type: functional; outline: as §1
[11] = test system: Pseudomonas aeruginosa; experiment: Antibacterial activity against Pseudomonas aeruginosa PA406 harboring triABC deletion mutant by microdilution assay; assay type: functional; outline: as §1
[12] = test system: Pseudomonas aeruginosa; experiment: Antibacterial activity against Pseudomonas aeruginosa ATCC 27853 by microdilution assay; assay type: functional; outline: as §2
[13] = test system: Pseudomonas aeruginosa; experiment: Antibacterial activity against Pseudomonas aeruginosa PA22 harboring surexp MexXY by microdilution assay; assay type: functional; outline: as §1
[14] = test system: Staphylococcus aureus; experiment: Antibacterial activity against Staphylococcus aureus SA-1 expressing NorA pump by microdilution assay
[15] = Cytotoxicity against mouse J774 cells assessed as cell viability at 10 uM after 24 hrs by MTT assay relative to control; assay type: cell-based; conditions: J774 cells, read-out: Activity; outline: as §3

Row | Compound | MIC [1] | MIC [2] | viability at 24 h, 30 µM [3] | MIC [4] | MIC [5] | MIC [6] | MIC [7] | MIC [8] | MIC [9] | MIC [10] | MIC [11] | MIC [12] | MIC [13] | MIC [14] | viability at 24 h, 10 µM [15]
1 | CCCCCCCO[C@@H]1[C@@H](N)[C@@H](O[C@H]2[C@H](O)[C@@H](OCCCCCCC)[C@H](N)C[C@@H]2N)O[C@H](CN)[C@H]1O | 16 µg/mL (≈ 30.8 µM) | 32 µg/mL (≈ 61.7 µM) | 79.9% | 64 µg/mL (≈ 123 µM) | > 128 µg/mL | 32 µg/mL (≈ 61.7 µM) | 8 µg/mL (≈ 15.4 µM) | 8 µg/mL (≈ 15.4 µM) | 32 µg/mL (≈ 61.7 µM) | 8 µg/mL (≈ 15.4 µM) | 4 µg/mL (≈ 7.71 µM) | 32 µg/mL (≈ 61.7 µM) | 16 µg/mL (≈ 30.8 µM) | 8 µg/mL (≈ 15.4 µM) | 96.3%
2 | CCCCCCCO[C@@H]1[C@@H](O)[C@H](O[C@H]2O[C@H](CN)[C@@H](O)[C@H](O)[C@H]2N)[C@@H](N)C[C@H]1N | > 128 µg/mL | 64 µg/mL (≈ 152 µM) | 71.3% | > 128 µg/mL | > 128 µg/mL | > 128 µg/mL | > 128 µg/mL | > 128 µg/mL | > 128 µg/mL | > 128 µg/mL | > 128 µg/mL | > 128 µg/mL | > 128 µg/mL | > 128 µg/mL | 84.3%
3 | CCCCCCCCCCCO[C@@H]1[C@@H](N)[C@@H](O[C@H]2[C@H](O)[C@@H](OCCCCCCC)[C@H](N)C[C@@H]2N)O[C@H](CN)[C@H]1O | 2 µg/mL (≈ 3.48 µM) | 2 µg/mL (≈ 3.48 µM) | 39.1% | 4 µg/mL (≈ 6.96 µM) | > 128 µg/mL | 4 µg/mL (≈ 6.96 µM) | 1 µg/mL (≈ 1.74 µM) | 1 µg/mL (≈ 1.74 µM) | 2 µg/mL (≈ 3.48 µM) | 4 µg/mL (≈ 6.96 µM) | 2 µg/mL (≈ 3.48 µM) | 2 µg/mL (≈ 3.48 µM) | 4 µg/mL (≈ 6.96 µM) | 32 µg/mL (≈ 55.7 µM) | 88.4%
4 | NC[C@H]1O[C@H](O[C@H]2[C@H](O)[C@@H](O)[C@H](N)C[C@@H]2N)[C@H](N)[C@@H](O)[C@@H]1O [NEAMINE] | > 128 µg/mL | 0.5 µg/mL (≈ 1.55 µM) | – | 32 µg/mL (≈ 99.3 µM) | > 128 µg/mL | 32 µg/mL (≈ 99.3 µM) | > 128 µg/mL | 16 to 32 µg/mL (≈ 49.6 to 99.3 µM) | 32 µg/mL (≈ 99.3 µM) | > 128 µg/mL | 64 µg/mL (≈ 199 µM) | > 128 µg/mL | > 128 µg/mL | 8 µg/mL (≈ 24.8 µM) | –
5 | CCCCCCCCCCCO[C@@H]1[C@@H](O)[C@H](O[C@H]2O[C@H](CN)[C@@H](O)[C@H](OCCCCCCC)[C@H]2N)[C@@H](N)C[C@H]1N | 4 µg/mL (≈ 6.96 µM) | 2 µg/mL (≈ 3.48 µM) | 38.8% | 8 µg/mL (≈ 13.9 µM) | > 128 µg/mL | 4 µg/mL (≈ 6.96 µM) | 1 µg/mL (≈ 1.74 µM) | 1 µg/mL (≈ 1.74 µM) | 16 µg/mL (≈ 27.8 µM) | 4 µg/mL (≈ 6.96 µM) | 2 µg/mL (≈ 3.48 µM) | 2 µg/mL (≈ 3.48 µM) | 4 µg/mL (≈ 6.96 µM) | 1 µg/mL (≈ 1.74 µM) | 82.9%
6 | NC[C@H]1O[C@H](O[C@H]2[C@H](O)[C@@H](OCc3ccc4ccccc4c3)[C@H](N)C[C@@H]2N)[C@H](N)[C@@H](OCc2ccc3ccccc3c2)[C@@H]1O | – | – | 75.7% | – | – | – | – | – | – | – | – | – | – | – | –
7 | GENTAMICIN | 1 µg/mL | < 0.25 µg/mL | – | 4 to 8 µg/mL | 2 µg/mL | 64 µg/mL | 1 µg/mL | 0.25 to 0.5 µg/mL | – | > 128 µg/mL | < 0.25 µg/mL | 1 µg/mL | 4 µg/mL | – | –
8 | NC[C@H]1O[C@H](O[C@H]2[C@H](O)[C@@H](OCCCCc3ccc4ccccc4c3)[C@H](N)C[C@@H]2N)[C@H](N)[C@@H](OCCCCc2ccc3ccccc3c2)[C@@H]1O | 4 µg/mL (≈ 5.82 µM) | 2 µg/mL (≈ 2.91 µM) | – | 32 µg/mL (≈ 46.6 µM) | > 128 µg/mL | 8 µg/mL (≈ 11.6 µM) | 2 µg/mL (≈ 2.91 µM) | 2 µg/mL (≈ 2.91 µM) | 8 µg/mL (≈ 11.6 µM) | 8 µg/mL (≈ 11.6 µM) | 8 µg/mL (≈ 11.6 µM) | 4 µg/mL (≈ 5.82 µM) | 8 µg/mL (≈ 11.6 µM) | 2 to 4 µg/mL (≈ 2.91 to 5.82 µM) | –
9 | NCC[C@H](O)C(=O)N[C@@H]1C[C@H](N)[C@@H](O[C@H]2O[C@H](CN)[C@@H](O)[C@H](O)[C@H]2O)[C@H](O)[C@H]1O[C@H]1O[C@H](CO)[C@@H](O)[C@H](N)[C@H]1O [AMIKACIN] | 64 µg/mL (≈ 109 µM) | < 0.25 µg/mL | – | 1 µg/mL (≈ 1.71 µM) | 128 µg/mL (≈ 219 µM) | 8 µg/mL (≈ 13.7 µM) | 8 to 16 µg/mL (≈ 13.7 to 27.3 µM) | 4 µg/mL (≈ 6.83 µM) | 4 µg/mL (≈ 6.83 µM) | 8 µg/mL (≈ 13.7 µM) | 1 µg/mL (≈ 1.71 µM) | 2 to 4 µg/mL (≈ 3.42 to 6.83 µM) | 8 µg/mL (≈ 13.7 µM) | 2 µg/mL (≈ 3.42 µM) | –
